From ChEMBL document CHEMBL4118021, “Studies of TAK1-centered polypharmacology with novel covalent TAK1 inhibitors” (Bioorg Med Chem, 2017)
Calls of active or inactive are those of the source. The calls are words filed in the database; no cut-off is given here.

What was measured:
[1] = target: Ribosomal protein S6 kinase alpha-6 (Homo sapiens) (UniProt Q9UK32); assay: Inhibition of human RSK4 (1 to 397 residues) expressed in mammalian expression system assessed as enzyme activity at 10 uM by KINOMEScan assay relative to control; set-up: scale not given: the % may be the effect or the level left
How it was run: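 In vitro ATP-site competition binding assay across a panel of 456 kinases, with compound tested at 1 and 10 μM.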

[2] = target: Lactoylglutathione lyase (Homo sapiens) (UniProt Q04760); assay: Binding affinity to GLO1 in human NCI-H358 cells at 1 uM by mass spectrometry based pull down assay; assay type: cell-based
[3] = target: Protein disulfide-isomerase A4 (Homo sapiens) (UniProt P13667); assay: Binding affinity to PDIA4 in human NCI-H358 cells at 1 uM by mass spectrometry based pull down assay; assay type: cell-based
[4] = target: T1, Mitogen-activated protein kinase kinase kinase 7 (Homo sapiens) (UniProt O43318); assay: Binding affinity to MAP3K7 in human NCI-H358 cells at 1 uM by mass spectrometry based pull down assay; assay type: cell-based
T1 sequence (whole entry): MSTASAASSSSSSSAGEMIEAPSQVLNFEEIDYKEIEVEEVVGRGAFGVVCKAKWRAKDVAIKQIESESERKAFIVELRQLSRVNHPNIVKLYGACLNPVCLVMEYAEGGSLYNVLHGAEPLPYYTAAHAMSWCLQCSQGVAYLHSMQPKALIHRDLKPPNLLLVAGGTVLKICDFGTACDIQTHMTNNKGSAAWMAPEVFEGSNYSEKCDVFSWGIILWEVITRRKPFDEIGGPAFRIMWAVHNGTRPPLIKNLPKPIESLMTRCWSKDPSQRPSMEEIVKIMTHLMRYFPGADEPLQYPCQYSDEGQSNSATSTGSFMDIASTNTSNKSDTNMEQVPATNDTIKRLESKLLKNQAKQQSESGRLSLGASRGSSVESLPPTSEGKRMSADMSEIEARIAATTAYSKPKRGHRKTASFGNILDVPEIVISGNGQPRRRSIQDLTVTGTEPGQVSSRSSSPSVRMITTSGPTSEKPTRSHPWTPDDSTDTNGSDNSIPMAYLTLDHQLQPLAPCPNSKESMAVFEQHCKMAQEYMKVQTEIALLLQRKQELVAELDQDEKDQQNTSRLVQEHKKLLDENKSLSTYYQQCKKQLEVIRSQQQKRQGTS

[5] = target: AP2-associated protein kinase 1 (Homo sapiens) (UniProt Q2M2I8); assay: Binding affinity to AAK1 in human NCI-H358 cells at 1 uM by mass spectrometry based pull down assay; assay type: cell-based
How it was run: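 NCI-H23 or NCI-H358 cells were grown and lysed. Lysates were incubated overnight at 4 °C with 1 μM biotinylated covalent probe or DMSO, then pulled down on streptavidin beads. Proteins were run on polyacrylamide gels and stained with Coomassie. Bands were excised, digested and identified by mass spectrometry.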

[6] = target: T2, Serine/threonine-protein kinase Chk1 (Homo sapiens) (UniProt O14757); assay: Binding affinity to CHEK1 in human NCI-H358 cells at 1 uM by mass spectrometry based pull down assay; assay type: cell-based
T2 sequence (whole entry): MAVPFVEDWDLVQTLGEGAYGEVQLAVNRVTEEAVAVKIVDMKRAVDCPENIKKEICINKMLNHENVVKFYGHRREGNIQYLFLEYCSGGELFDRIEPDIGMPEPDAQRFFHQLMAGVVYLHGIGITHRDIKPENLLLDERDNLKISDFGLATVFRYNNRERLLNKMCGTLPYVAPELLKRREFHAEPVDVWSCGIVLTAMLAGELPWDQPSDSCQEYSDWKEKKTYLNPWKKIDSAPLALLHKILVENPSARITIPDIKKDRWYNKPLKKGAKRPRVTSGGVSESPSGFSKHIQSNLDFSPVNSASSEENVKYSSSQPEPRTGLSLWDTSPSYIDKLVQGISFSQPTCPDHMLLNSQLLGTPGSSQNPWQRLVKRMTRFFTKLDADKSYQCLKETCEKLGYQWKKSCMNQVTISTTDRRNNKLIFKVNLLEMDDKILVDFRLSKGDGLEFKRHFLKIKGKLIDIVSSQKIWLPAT

[7] = system: NCI-H23; assay: Binding affinity to NDUFS7 in human NCI-H23 cells at 1 uM by mass spectrometry based pull down assay; assay type: cell-based
[8] = target: Transmembrane protein 263 (Homo sapiens) (UniProt Q8WUH6); assay: Binding affinity to TMEM263 in human NCI-H23 cells at 1 uM by mass spectrometry based pull down assay; assay type: cell-based
[9] = target: Calcyclin-binding protein (Homo sapiens) (UniProt Q9HB71); assay: Binding affinity to CACYBP in human NCI-H358 cells at 1 uM by mass spectrometry based pull down assay; assay type: cell-based
[10] = target: F-actin-capping protein subunit beta (Homo sapiens) (UniProt P47756); assay: Binding affinity to CAPZB in human NCI-H23 cells at 1 uM by mass spectrometry based pull down assay; assay type: cell-based
[11] = target: Coatomer subunit beta (Homo sapiens) (UniProt P53618); assay: Binding affinity to COPB1 in human NCI-H23 cells at 1 uM by mass spectrometry based pull down assay; assay type: cell-based
[12] = target: Protein NipSnap homolog 1 (Homo sapiens) (UniProt Q9BPW8); assay: Binding affinity to NIPSNAP1 in human NCI-H23 cells at 1 uM by mass spectrometry based pull down assay; assay type: cell-based
[13] = target: Proto-oncogene tyrosine-protein kinase Src (Homo sapiens) (UniProt P12931); assay: Binding affinity to SRC in human NCI-H358 cells at 1 uM by mass spectrometry based pull down assay; assay type: cell-based
[14] = target: Small ribosomal subunit protein uS7m (Homo sapiens) (UniProt Q9Y2R9); assay: Binding affinity to MRPS7 in human NCI-H23 cells at 1 uM by mass spectrometry based pull down assay; assay type: cell-based
[15] = target: 80S Ribosome (Homo sapiens) (UniProt P08865+P42677+P62753+P15880+P23396+P61247+P62701+P22090+P46782+P62081+P62241+P46781+P46783+P62280+P25398+P62277+P62263+P62841+P62244+P62249+P08708+P62269+P39019+P60866+P63220+P62266+P62847+P62851+P62854+P62979+P62857+P62273+P62861+P39023+P36578+P46777+Q02878+P18124+P62424+P62917+P32969+P27635+P62906+P62913+P30050+P26373+P40429+P50914+P61313+P18621+Q07020+Q02543+P84098+P46778+P35268+P62829+P62750+P83731+P61254+P61353+P46776+P46779+P47914+P62888+P62899+P62910+P49207+P42766+P18077+Q9Y3U8+P83881+P61927+P61513+P63173+P62891+P62945+P05388+P05386); assay: Binding affinity to RPL31 in human NCI-H358 cells at 1 uM by mass spectrometry based pull down assay; assay type: cell-based

Sequence of Protein disulfide-isomerase A4 (Homo sapiens) (P13667 whole entry): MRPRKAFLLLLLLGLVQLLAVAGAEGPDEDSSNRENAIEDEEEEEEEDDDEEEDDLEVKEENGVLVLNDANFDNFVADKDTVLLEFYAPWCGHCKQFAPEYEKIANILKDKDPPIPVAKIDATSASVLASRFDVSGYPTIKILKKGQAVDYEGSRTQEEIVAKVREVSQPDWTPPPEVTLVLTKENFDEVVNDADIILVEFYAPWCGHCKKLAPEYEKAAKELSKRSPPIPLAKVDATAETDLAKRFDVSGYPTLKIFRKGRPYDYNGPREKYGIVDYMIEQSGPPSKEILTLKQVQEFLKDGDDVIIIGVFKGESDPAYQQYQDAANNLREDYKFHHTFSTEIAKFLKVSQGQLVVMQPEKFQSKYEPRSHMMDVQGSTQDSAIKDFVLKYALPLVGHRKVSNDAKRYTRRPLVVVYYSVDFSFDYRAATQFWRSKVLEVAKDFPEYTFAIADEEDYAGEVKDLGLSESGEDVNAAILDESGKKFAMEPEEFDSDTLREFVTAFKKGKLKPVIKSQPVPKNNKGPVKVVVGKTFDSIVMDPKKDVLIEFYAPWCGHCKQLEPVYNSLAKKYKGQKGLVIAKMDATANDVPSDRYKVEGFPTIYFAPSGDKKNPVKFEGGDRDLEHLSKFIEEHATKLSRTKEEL
Sequence of Coatomer subunit beta (Homo sapiens) (P53618 whole entry): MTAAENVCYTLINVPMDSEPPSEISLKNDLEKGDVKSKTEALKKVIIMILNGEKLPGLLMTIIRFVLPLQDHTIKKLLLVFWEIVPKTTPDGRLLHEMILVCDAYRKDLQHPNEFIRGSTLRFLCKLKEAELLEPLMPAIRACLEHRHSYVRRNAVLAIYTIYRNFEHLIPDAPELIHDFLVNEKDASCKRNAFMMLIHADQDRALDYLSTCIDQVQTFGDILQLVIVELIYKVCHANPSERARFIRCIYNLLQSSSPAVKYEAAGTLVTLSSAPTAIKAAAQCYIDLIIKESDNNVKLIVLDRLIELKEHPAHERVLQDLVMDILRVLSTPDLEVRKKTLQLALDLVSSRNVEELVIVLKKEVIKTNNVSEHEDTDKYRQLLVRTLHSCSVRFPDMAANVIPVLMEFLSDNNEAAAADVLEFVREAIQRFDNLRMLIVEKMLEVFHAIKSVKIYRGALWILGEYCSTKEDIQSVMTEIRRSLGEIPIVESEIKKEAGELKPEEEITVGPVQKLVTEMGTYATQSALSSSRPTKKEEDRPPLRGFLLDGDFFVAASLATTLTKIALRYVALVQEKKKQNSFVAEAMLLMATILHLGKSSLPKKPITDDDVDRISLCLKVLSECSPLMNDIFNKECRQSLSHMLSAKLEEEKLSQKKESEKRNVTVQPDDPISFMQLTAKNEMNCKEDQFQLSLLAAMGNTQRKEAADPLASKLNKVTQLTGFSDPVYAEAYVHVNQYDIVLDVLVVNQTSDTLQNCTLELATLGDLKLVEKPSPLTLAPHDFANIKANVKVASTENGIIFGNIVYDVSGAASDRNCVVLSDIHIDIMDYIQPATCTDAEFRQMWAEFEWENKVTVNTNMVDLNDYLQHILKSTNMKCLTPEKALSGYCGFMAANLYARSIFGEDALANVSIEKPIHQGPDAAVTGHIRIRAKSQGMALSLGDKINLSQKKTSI
Sequence of Ribosomal protein S6 kinase alpha-6 (Homo sapiens) (Q9UK32 whole entry, the tested form may be a part): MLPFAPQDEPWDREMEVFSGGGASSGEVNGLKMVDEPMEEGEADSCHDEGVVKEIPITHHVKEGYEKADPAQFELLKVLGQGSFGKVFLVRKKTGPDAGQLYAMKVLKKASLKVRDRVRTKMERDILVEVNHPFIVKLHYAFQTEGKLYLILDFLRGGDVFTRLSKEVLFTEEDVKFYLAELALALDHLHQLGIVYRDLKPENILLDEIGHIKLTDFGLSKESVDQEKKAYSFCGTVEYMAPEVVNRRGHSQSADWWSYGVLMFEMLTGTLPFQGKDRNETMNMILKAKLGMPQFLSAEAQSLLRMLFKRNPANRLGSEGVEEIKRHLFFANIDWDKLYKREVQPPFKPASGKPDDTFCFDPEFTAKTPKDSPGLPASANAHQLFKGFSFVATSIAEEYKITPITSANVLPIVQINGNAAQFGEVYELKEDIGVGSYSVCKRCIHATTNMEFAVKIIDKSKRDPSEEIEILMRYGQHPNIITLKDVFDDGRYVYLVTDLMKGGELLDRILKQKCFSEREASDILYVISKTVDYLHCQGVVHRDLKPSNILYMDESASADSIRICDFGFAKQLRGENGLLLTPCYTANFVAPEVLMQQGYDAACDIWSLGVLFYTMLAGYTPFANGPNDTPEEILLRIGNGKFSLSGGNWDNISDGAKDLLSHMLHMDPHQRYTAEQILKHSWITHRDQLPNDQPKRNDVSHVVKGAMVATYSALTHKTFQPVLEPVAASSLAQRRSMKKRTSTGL
Sequence of Protein NipSnap homolog 1 (Homo sapiens) (Q9BPW8 whole entry): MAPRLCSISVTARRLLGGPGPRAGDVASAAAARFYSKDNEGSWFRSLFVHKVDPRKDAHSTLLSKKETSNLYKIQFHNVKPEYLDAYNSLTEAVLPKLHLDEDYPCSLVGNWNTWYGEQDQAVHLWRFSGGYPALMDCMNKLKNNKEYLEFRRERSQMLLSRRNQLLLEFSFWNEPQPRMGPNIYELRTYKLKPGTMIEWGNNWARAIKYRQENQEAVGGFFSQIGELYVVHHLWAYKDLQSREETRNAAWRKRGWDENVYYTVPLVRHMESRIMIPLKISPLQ
Sequence of Calcyclin-binding protein (Homo sapiens) (Q9HB71 whole entry): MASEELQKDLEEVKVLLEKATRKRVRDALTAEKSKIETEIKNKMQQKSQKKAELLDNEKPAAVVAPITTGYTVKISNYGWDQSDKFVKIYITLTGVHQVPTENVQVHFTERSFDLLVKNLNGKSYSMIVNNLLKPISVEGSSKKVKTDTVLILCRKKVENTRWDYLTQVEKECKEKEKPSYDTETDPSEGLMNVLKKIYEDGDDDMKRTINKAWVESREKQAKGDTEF
Sequence of Lactoylglutathione lyase (Homo sapiens) (Q04760 2-184 limits assumed): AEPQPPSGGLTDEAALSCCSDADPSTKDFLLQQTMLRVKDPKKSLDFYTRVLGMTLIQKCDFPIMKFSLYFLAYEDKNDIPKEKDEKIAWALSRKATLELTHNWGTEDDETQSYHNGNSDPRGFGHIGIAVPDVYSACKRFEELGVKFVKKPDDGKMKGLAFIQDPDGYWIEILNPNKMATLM
Sequence of Proto-oncogene tyrosine-protein kinase Src (Homo sapiens) (P12931 2-536 limits assumed): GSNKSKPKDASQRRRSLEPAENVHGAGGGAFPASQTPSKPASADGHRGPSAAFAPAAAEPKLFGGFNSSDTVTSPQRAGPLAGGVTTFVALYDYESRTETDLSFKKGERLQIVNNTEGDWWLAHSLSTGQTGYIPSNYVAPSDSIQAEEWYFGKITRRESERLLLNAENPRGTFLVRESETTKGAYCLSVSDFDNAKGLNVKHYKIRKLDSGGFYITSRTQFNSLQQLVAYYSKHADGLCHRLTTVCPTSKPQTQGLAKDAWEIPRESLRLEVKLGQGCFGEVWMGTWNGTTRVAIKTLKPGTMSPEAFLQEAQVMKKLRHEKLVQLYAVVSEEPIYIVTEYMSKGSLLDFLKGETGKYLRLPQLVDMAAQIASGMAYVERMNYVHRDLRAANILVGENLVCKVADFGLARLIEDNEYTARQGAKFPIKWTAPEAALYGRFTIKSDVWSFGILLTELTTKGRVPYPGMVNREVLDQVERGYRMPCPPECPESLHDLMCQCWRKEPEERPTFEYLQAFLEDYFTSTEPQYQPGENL
Sequence of F-actin-capping protein subunit beta (Homo sapiens) (P47756 whole entry): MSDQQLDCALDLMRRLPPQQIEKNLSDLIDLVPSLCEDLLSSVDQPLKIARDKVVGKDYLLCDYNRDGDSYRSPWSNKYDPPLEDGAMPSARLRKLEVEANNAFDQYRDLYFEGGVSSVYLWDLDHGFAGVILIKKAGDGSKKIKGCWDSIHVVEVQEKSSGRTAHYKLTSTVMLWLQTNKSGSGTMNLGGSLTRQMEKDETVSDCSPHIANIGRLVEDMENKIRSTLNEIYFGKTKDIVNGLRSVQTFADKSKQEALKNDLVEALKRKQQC
Sequence of AP2-associated protein kinase 1 (Homo sapiens) (Q2M2I8 whole entry, looked up): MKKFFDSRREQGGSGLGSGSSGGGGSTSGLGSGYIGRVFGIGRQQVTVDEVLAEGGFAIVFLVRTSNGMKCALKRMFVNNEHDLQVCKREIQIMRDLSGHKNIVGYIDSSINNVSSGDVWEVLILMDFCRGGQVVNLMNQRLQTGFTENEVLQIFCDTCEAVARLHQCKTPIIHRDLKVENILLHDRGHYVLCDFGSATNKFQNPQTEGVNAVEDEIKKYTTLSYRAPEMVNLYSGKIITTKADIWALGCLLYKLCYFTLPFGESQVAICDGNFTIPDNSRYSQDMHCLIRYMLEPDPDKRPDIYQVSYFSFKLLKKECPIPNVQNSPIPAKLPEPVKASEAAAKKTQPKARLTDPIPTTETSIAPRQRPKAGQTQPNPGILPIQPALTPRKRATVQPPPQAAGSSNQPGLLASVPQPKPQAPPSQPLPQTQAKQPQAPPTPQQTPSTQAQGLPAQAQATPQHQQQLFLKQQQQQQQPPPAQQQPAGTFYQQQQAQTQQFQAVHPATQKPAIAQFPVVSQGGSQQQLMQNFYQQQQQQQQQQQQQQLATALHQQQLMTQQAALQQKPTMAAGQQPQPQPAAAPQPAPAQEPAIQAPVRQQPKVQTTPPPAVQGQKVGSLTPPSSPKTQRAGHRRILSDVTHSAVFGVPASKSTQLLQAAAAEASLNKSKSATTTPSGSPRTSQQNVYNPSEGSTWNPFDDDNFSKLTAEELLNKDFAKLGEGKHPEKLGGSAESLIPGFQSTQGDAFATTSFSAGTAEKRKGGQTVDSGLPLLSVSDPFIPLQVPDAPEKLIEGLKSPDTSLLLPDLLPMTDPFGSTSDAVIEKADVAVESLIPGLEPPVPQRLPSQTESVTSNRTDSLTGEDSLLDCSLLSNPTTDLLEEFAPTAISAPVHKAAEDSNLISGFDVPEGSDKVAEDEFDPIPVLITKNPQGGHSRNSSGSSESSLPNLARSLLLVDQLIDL

Activity [2]	Activity [3]	Activity [4]	Activity [5]	Activity [6]	Activity [8]	Activity [9]	Activity [10]	Activity [11]	Activity [12]	Activity [13]	Activity [14]	Activity [15]	SMILES	Activity [1] [%]	Activity [7]
–	–	–	–	–	–	–	–	–	–	–	–	–	COc1cc(O)c2c(c1)/C=C/C[C@H](O)[C@H](O)C(=O)/C=C\C[C@H](C)OC2=O	3	–
Active	Active	Active	Active	Active	Active	Active	Active	Active	Active	Active	Active	Active	C=CC(=O)Nc1ccccc1Nc1nc(Nc2ccc(N3CCN(CCOCCOCCOCCNC(=O)CCCC[C@@H]4SC[C@@H]5NC(=O)N[C@@H]54)CC3)cc2)ncc1Cl	–	Active
